# In ChEMBL document CHEMBL1671676, “In vitro activity of nemonoxacin, a novel nonfluorinated quinolone, against 2,440 clinical isolates” (2009):
# Key:
# Format in all cases: functional
# Parameters in all cases: scale not given: the % may be the effect or the level left
# Streptococcus pneumoniae [1] = experiment: Antibacterial activity against Streptococcus pneumoniae assessed as percent cumulative susceptible isolates at minimum inhibitory concentration of 0.06 ug/ml by CLSI broth microdilution method
# Klebsiella pneumoniae [2] = experiment: Antibacterial activity against Klebsiella pneumoniae assessed as percent cumulative susceptible isolates at minimum inhibitory concentration of 4 ug/ml by CLSI broth microdilution method
# Staphylococcus aureus [3] = experiment: Antibacterial activity against methicillin-susceptible Staphylococcus aureus assessed as percent cumulative susceptible isolates at minimum inhibitory concentration of […] by CLSI broth microdilution method
# Pseudomonas aeruginosa [4] = experiment: Antibacterial activity against Pseudomonas aeruginosa assessed as percent cumulative susceptible isolates at minimum inhibitory concentration of 1 ug/ml by CLSI broth microdilution method
# [5] = test system: Stenotrophomonas maltophilia; experiment: Antibacterial activity against Stenotrophomonas maltophilia assessed as percent cumulative susceptible isolates at minimum inhibitory concentration of 1 ug/ml by CLSI broth microdilution method
# [6] = test system: Staphylococcus epidermidis; experiment: Antibacterial activity against methicillin-susceptible Staphylococcus epidermidis assessed as percent cumulative susceptible isolates at minimum inhibitory concentration of 2 ug/ml by CLSI broth microdilution method
# Klebsiella pneumoniae [7] = experiment: Antibacterial activity against Klebsiella pneumoniae assessed as percent cumulative susceptible isolates at minimum inhibitory concentration of 1 ug/ml by CLSI broth microdilution method
# Klebsiella pneumoniae [8] = experiment: Antibacterial activity against Klebsiella pneumoniae assessed as percent cumulative susceptible isolates at minimum inhibitory concentration of 32 ug/ml by CLSI broth microdilution method
# Staphylococcus aureus [9] = experiment: Antibacterial activity against methicillin-susceptible Staphylococcus aureus assessed as percent cumulative susceptible isolates at minimum inhibitory concentration of 32 ug/ml by CLSI broth microdilution method
# Outline: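 Clinical isolates tested by CLSI broth microdilution using 96-well panels of doubling drug dilutions in cation-adjusted Mueller-Hinton broth with 5% lysed horse blood. MIC was read from these panels. Panel quality control used CLSI ATCC strains, including S. pneumoniae 49619, S. aureus 29213, E. faecalis 29212 and E. coli 25922. Cumulative percentages of isolates were tabulated at each MIC.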
# Klebsiella oxytoca = experiment: Antibacterial activity against Klebsiella oxytoca assessed as percent cumulative susceptible isolates at minimum inhibitory concentration of 0.06 ug/ml by CLSI broth microdilution method
# Enterobacter cloacae [10] = experiment: Antibacterial activity against Enterobacter cloacae assessed as percent cumulative susceptible isolates at minimum inhibitory concentration of 4 ug/ml by CLSI broth microdilution method
# Staphylococcus aureus [11] = experiment: Antibacterial activity against community-associated methicillin-resistant Staphylococcus aureus assessed as percent cumulative susceptible isolates at minimum inhibitory concentration of […] by CLSI broth microdilution method
# Enterobacter cloacae [12] = experiment: Antibacterial activity against Enterobacter cloacae assessed as percent cumulative susceptible isolates at minimum inhibitory concentration of 8 ug/ml by CLSI broth microdilution method
# Enterobacter cloacae [13] = experiment: Antibacterial activity against Enterobacter cloacae assessed as percent cumulative susceptible isolates at minimum inhibitory concentration of 1 ug/ml by CLSI broth microdilution method
# [14] = test system: Staphylococcus epidermidis; experiment: Antibacterial activity against methicillin-susceptible Staphylococcus epidermidis assessed as percent cumulative susceptible isolates at minimum inhibitory concentration of […] by CLSI broth microdilution method
# Enterococcus faecium [15] = experiment: Antibacterial activity against Enterococcus faecium assessed as percent cumulative susceptible isolates at minimum inhibitory concentration of 2 ug/ml by CLSI broth microdilution method
# Staphylococcus aureus [16] = experiment: Antibacterial activity against methicillin-susceptible Staphylococcus aureus assessed as percent cumulative susceptible isolates at minimum inhibitory concentration of 0.5 ug/ml by CLSI broth microdilution method
# Streptococcus pneumoniae [17] = experiment: Antibacterial activity against penicillin-resistant Streptococcus pneumoniae assessed as percent cumulative susceptible isolates at minimum inhibitory concentration of […] by CLSI broth microdilution method
# Proteus mirabilis = experiment: Antibacterial activity against Proteus mirabilis assessed as percent cumulative susceptible isolates at minimum inhibitory concentration of 4 ug/ml by CLSI broth microdilution method
# Enterobacter cloacae [18] = experiment: Antibacterial activity against Enterobacter cloacae assessed as percent cumulative susceptible isolates at minimum inhibitory concentration of 32 ug/ml by CLSI broth microdilution method
# Staphylococcus aureus [19] = experiment: Antibacterial activity against methicillin-susceptible Staphylococcus aureus assessed as percent cumulative susceptible isolates at minimum inhibitory concentration of 4 ug/ml by CLSI broth microdilution method
# Staphylococcus aureus [20] = experiment: Antibacterial activity against hospital-associated methicillin-resistant Staphylococcus aureus assessed as percent cumulative susceptible isolates at minimum inhibitory concentration of […] by CLSI broth microdilution method
# [21] = test system: Stenotrophomonas maltophilia; experiment: Antibacterial activity against Stenotrophomonas maltophilia assessed as percent cumulative susceptible isolates at minimum inhibitory concentration of 4 ug/ml by CLSI broth microdilution method
# Enterobacter cloacae [22] = experiment: Antibacterial activity against Enterobacter cloacae assessed as percent cumulative susceptible isolates at minimum inhibitory concentration of […] by CLSI broth microdilution method
# Escherichia coli [23] = experiment: Antibacterial activity against Escherichia coli assessed as percent cumulative susceptible isolates at minimum inhibitory concentration of 1 ug/ml by CLSI broth microdilution method
# Escherichia coli [24] = experiment: Antibacterial activity against Escherichia coli assessed as percent cumulative susceptible isolates at minimum inhibitory concentration of 4 ug/ml by CLSI broth microdilution method
# Staphylococcus aureus [25] = experiment: Antibacterial activity against methicillin-resistant Staphylococcus aureus assessed as percent cumulative susceptible isolates at minimum inhibitory concentration of 1 ug/ml by CLSI broth microdilution method
# Staphylococcus aureus [26] = experiment: Antibacterial activity against methicillin-resistant Staphylococcus aureus assessed as percent cumulative susceptible isolates at minimum inhibitory concentration of […] by CLSI broth microdilution method
# Pseudomonas aeruginosa [27] = experiment: Antibacterial activity against Pseudomonas aeruginosa assessed as percent cumulative susceptible isolates at minimum inhibitory concentration of 32 ug/ml by CLSI broth microdilution method
# Staphylococcus aureus [28] = experiment: Antibacterial activity against methicillin-susceptible Staphylococcus aureus assessed as percent cumulative susceptible isolates at minimum inhibitory concentration of 1 ug/ml by CLSI broth microdilution method
# Staphylococcus aureus [29] = experiment: Antibacterial activity against hospital-associated methicillin-resistant Staphylococcus aureus assessed as percent cumulative susceptible isolates at minimum inhibitory concentration of 8 ug/ml by CLSI broth microdilution method
# Pseudomonas aeruginosa [30] = experiment: Antibacterial activity against Pseudomonas aeruginosa assessed as percent cumulative susceptible isolates at minimum inhibitory concentration of 2 ug/ml by CLSI broth microdilution method
# Escherichia coli [31] = experiment: Antibacterial activity against Escherichia coli assessed as percent cumulative susceptible isolates at minimum inhibitory concentration of 0.06 ug/ml by CLSI broth microdilution method
# Enterococcus faecium [32] = experiment: Antibacterial activity against Enterococcus faecium assessed as percent cumulative susceptible isolates at minimum inhibitory concentration of 32 ug/ml by CLSI broth microdilution method
# Escherichia coli [33] = experiment: Antibacterial activity against Escherichia coli assessed as percent cumulative susceptible isolates at minimum inhibitory concentration of […] by CLSI broth microdilution method
# Pseudomonas aeruginosa [34] = experiment: Antibacterial activity against Pseudomonas aeruginosa assessed as percent cumulative susceptible isolates at minimum inhibitory concentration of […] by CLSI broth microdilution method
# Enterobacter cloacae [35] = experiment: Antibacterial activity against Enterobacter cloacae assessed as percent cumulative susceptible isolates at minimum inhibitory concentration of 0.06 ug/ml by CLSI broth microdilution method
SMILES,Activity (Streptococcus pneumoniae [1]),Activity (Klebsiella pneumoniae [2]),Activity (Staphylococcus aureus [3]),Activity (Pseudomonas aeruginosa [4]),Activity [5],Activity [6],Activity (Klebsiella pneumoniae [7]),Activity (Klebsiella pneumoniae [8]),Activity (Staphylococcus aureus [9]),Activity (Klebsiella oxytoca),Activity (Enterobacter cloacae [10]),Activity (Staphylococcus aureus [11]),Activity (Enterobacter cloacae [12]),Activity (Enterobacter cloacae [13]),Activity [14],Activity (Enterococcus faecium [15]),Activity (Staphylococcus aureus [16]),Activity (Streptococcus pneumoniae [17]),Activity (Proteus mirabilis),Activity (Enterobacter cloacae [18]),further results
C[C@H]1COc2c(N3CCN(C)CC3)c(F)cc3c(=O)c(C(=O)O)cn1c23.C[C@H]1COc2c(N3CCN(C)CC3)c(F)cc3c(=O)c(C(=O)O)cn1c23.O [LEVOFLOXACIN],0.5%,96%,81.8%,59.9%,46.2%,55.8%,92.5%,100%,100%,93.8%,97.2%,24%,98.6%,91.7%,53.5%,23.7%,88.8%,3.1%,93.9%,100%,Activity (Staphylococcus aureus [19]): 92%; Activity (Staphylococcus aureus [20]): 3%; Activity [21]: 84.6%; Activity (Enterobacter cloacae [22]): 90.3%; Activity (Escherichia coli [23]): 75.1%; Activity (Escherichia coli [24]): 75.6%; Activity (Staphylococcus aureus [25]): 9.4%; Activity (Staphylococcus aureus [26]): 8.7%; Activity (Pseudomonas aeruginosa [27]): 100%; Activity (Staphylococcus aureus [28]): 91.4%; Activity (Staphylococcus aureus [29]): 4%; Activity (Pseudomonas aeruginosa [30]): 70.1%; Activity (Escherichia coli [31]): 66.4%; Activity (Enterococcus faecium [32]): 100%; Activity (Escherichia coli [33]): 70%; Activity (Pseudomonas aeruginosa [34]): 10.2%; Activity (Enterobacter cloacae [35]): 87.5%
COc1c(N2C[C@@H](C)C[C@H](N)C2)ccc2c(=O)c(C(=O)O)cn(C3CC3)c12 [NEMONOXACIN],99.4%,94%,92.5%,51.1%,26.9%,97.8%,86.9%,98%,100%,6.3%,93.1%,60%,95.8%,91.7%,86%,31.6%,93.9%,84.4%,81.8%,100%,Activity (Staphylococcus aureus [19]): 98.9%; Activity (Staphylococcus aureus [20]): 4%; Activity [21]: 73.1%; Activity (Enterobacter cloacae [22]): 83.3%; Activity (Escherichia coli [23]): 74.8%; Activity (Escherichia coli [24]): 75.8%; Activity (Staphylococcus aureus [25]): 34.6%; Activity (Staphylococcus aureus [26]): 16.5%; Activity (Pseudomonas aeruginosa [27]): 91.2%; Activity (Staphylococcus aureus [28]): 94.9%; Activity (Staphylococcus aureus [29]): 68.7%; Activity (Pseudomonas aeruginosa [30]): 66.4%; Activity (Escherichia coli [31]): 22.7%; Activity (Enterococcus faecium [32]): 79%; Activity (Escherichia coli [33]): 68.8%; Activity (Pseudomonas aeruginosa [34]): 4.4%; Activity (Enterobacter cloacae [35]): 8.3%
